The source made the active and inactive calls. The rule behind the calls is not given here.

The text below walks through data of ChEMBL document CHEMBL1155908, “Muscarinic receptor 1 agonist activity of novel N-arylthioureas substituted 3-morpholino arecoline derivatives in Alzheimer's presenile dementia models” (Bioorg Med Chem, 2008).

In one assay the test system is Cortex. Briefly: Stimulation of (1,4,5)-trisphosphate formation in Wistar rat cerebral cortex relative to basal. It counts as functional. The arrangement: concentration or dose not given beside the values. The method, boiled down: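 Rat cerebral cortex slices were labelled with [3H]myoinositol, then stimulated with compound at 1–500 µmol/l. Basal IP3 was measured, and acetylcholine iodide served as the reference stimulus. [3H]IP3 formed was counted by liquid scintillation. Values are mean and SD of three experiments, each run in duplicate.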

Assay [1] concerns the target T1, Muscarinic acetylcholine receptor M1 (Rattus norvegicus, UniProt P08482).
T1 sequence (P08482 whole entry): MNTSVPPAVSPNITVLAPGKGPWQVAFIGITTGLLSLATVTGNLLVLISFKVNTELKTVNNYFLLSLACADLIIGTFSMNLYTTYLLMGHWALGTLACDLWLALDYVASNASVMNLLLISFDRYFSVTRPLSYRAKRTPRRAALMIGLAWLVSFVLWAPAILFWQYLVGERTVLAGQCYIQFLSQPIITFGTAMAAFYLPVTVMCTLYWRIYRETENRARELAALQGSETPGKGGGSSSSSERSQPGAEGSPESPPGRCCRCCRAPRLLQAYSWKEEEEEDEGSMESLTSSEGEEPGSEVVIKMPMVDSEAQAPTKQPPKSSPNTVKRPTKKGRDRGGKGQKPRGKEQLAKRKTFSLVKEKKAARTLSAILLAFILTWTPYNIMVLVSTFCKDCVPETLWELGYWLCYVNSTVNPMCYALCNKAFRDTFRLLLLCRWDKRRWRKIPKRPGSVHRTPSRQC
Briefly: Displacement of [3H]QNB from muscarinic M1 receptor Wistar rat cortex synaptosomal membrane. The method in brief: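 Male Wistar rat cortex synaptosomal membranes were prepared in Tris–HCl 50 mmol/L pH 7.4 with 0.32 mol/L sucrose, spun at 1000g then 32,000g at 4 °C, and resuspended in 50 mmol/L phosphate buffer pH 7.4 with MgCl2. Membrane protein was incubated with 0.2 nM [3H]QNB and displacer for 2 h at 37 °C, then GF/B filtered and counted by scintillation. IC50 and Ki were obtained by curve analysis.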

The species entered for assay [2] is Rattus norvegicus. Kind of assay: Effect on scopolamine-induced spartial working memory loss in Wistar rat on Y maze assessed as alteration behavior. It counts as functional. The method in brief: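 Y maze, male Wistar rats, 200–250 g. Compound plus scopolamine was given 30 min before free exploration. Arm entries were recorded visually. Alternation was scored as successive entries into all three arms over overlapping triplets. Percent alternation = actual alternations / (total entries − 2) × 100.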

The species entered for assay [3] is Rattus norvegicus. Briefly: Reversal of scopolamine-induced memory loss in Wistar rat assessed as reduction of number of mistakes relative to control. The format is functional. The method in brief:
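Passive avoidance step-down task run on male Wistar rats, 200–250 g, n = 8, with scopolamine-induced memory loss. Mistakes were counted. The dose range tested was 0.05–0.2 mg/kg, and 0.1 mg/kg was used in the in vivo studies.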

Assay [4] is filed under the species Rattus norvegicus. Briefly: Reversal of scopolamine-induced learning impairment and memory loss in Wistar rat on elevated plus maze assessed as transfer latency time on day 1 relative to control. It counts as functional. The method in brief: (§1)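 Elevated plus maze, male Wistar rats. Scopolamine alone or with compound was given 30 min before a 90 s exploration, and saline 0.9% was given to controls. Transfer latency from the open-arm end to a closed arm was timed on day 1, then retested in the same animals on day 2. Mean ± SEM.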

For assay [5], the species on record is Rattus norvegicus. Kind of assay: Reversal of scopolamine-induced learning impairment and memory loss in Wistar rat on elevated plus maze assessed as transfer latency time on day 2 relative to control. The format is functional. The method, boiled down:
as §1

For `CN1CCC=C(C2CN(C(=S)Nc3ccccc3F)CCO2)C1` (centres undefined), the Activity in the assay with Cortex was determined as 129%; in the assay filed under Rattus norvegicus [2], 58%. In assay [1], this molecule came in with an IC50 of 67 µM. Also, the Ki in assay [1] is 15 µM. The result in the assay filed under Rattus norvegicus [3] was Active.
On to `CN1CCC=C(C2CN(C(=S)Nc3ccccc3)CCO2)C1` (centres undefined), for which, in the assay on Cortex, the Activity amounted to 101%. In assay [1], this molecule gave an IC50 of 153 µM and a Ki of 49 µM.
Take `CN1CCC=C(C2CN(C(=S)Nc3ccc(Cl)cc3)CCO2)C1` (centres undefined): the Activity in the assay listed under Rattus norvegicus [4] is on record as 34 s; in the assay with Cortex, 216%; in the assay listed under Rattus norvegicus [5], 9 s; in the assay listed under Rattus norvegicus [2], 64%; in the assay filed under Rattus norvegicus [3], 10. Further, in assay [1], the IC50 amounted to 1.2 µM. In assay [1], affinity was put at a Ki of 0.31 µM.
Turning to `CN1CCC=C(C2CN(C(=S)Nc3ccc(Cl)cc3Cl)CCO2)C1` (centres undefined), in the assay with Cortex, the Activity was 116%. Besides, in assay [1], the 50% inhibitory concentration (IC50) stood at 112 µM and the Ki worked out at 31 µM. In addition, the result in the assay filed under Rattus norvegicus [3] was Active.
With `CN1CCC=C(C2CN(C(=S)Nc3ccccc3Cl)CCO2)C1` (centres undefined), the Activity was determined as 60 s in the assay filed under Rattus norvegicus [4], 100% in the assay with Cortex and 43 s in the assay filed under Rattus norvegicus [5]. In assay [1], this molecule gave an IC50 of 515 µM. The molecule also returned a Ki in assay [1] of 214 µM.
On to `COc1cccc(NC(=S)N2CCOC(C3=CCCN(C)C3)C2)c1` (centres undefined), for which the Activity in the assay with Cortex amounted to 106%. For the same molecule, in assay [1], the IC50 was 120 µM and the Ki came to 41 µM. Moreover, the outcome in the assay listed under Rattus norvegicus [3] was Active.
Regarding `CC(=O)OCC[N+](C)(C)C` [ACETYLCHOLINE], the Activity in the assay with Cortex stood at 268%.
Regarding `COc1ccc(NC(=S)N2CCOC(C3=CCCN(C)C3)C2)cc1` (centres undefined), the result in the assay filed under Rattus norvegicus [4] and in the assay listed under Rattus norvegicus [5] was Active. For the same molecule, the figures for the Activity in the assay with Cortex, in the assay filed under Rattus norvegicus [2] and in the assay filed under Rattus norvegicus [3] were 178%, 60% and 10, respectively. The molecule further yielded an IC50 in assay [1] of 15 µM. The molecule also had a Ki in assay [1] of 4 µM.
For `COc1ccccc1NC(=S)N1CCOC(C2=CCCN(C)C2)C1` (centres undefined), the Activity with Cortex is 100%. Also, in assay [1], the IC50 was 362 µM and the Ki worked out at 98 µM.
For `CN1CCC=C(C2CN(C(=S)Nc3ccc(F)cc3)CCO2)C1` (centres undefined), the result in the assay listed under Rattus norvegicus [4] and in the assay filed under Rattus norvegicus [5] was Active. Besides, the Activity with Cortex is recorded as 155%; in the assay filed under Rattus norvegicus [2], 61%; in the assay filed under Rattus norvegicus [3], 11. In addition, the IC50 in assay [1] turned out to be 31 µM. Besides, the Ki in assay [1] was 7 µM.
On to `CN1CCC=C(C2CN(C(=S)Nc3cccc(Cl)c3)CCO2)C1` (centres undefined), for which the Activity in the assay with Cortex came to 103%. In assay [1], this molecule had an IC50 of 236 µM and a Ki of 85 µM.
